These results are taken from PMC3590405 (European Journal of Nuclear Medicine and Molecular Imaging, 2013).

SMILES strings stand for the structures.

The conditions of data set [1]: cited from earlier work.
The target in data set [2] is synthetic Aβ(1-40) amyloid fibrils (Homo sapiens, UniProt P05067). The data set is described as follows: Competition binding against [3H]PIB on Aβ. The following applies: [3H]PIB 3 nM, Aβ(1-40) fibrils.
For a further data set, the target named is Aβ(1-42) amyloid fibrils (Homo sapiens, UniProt P05067). The data set is described as follows: Competition binding against [3H]PIB on Aβ. The following applies: [3H]PIB 3 nM, Aβ(1-42) fibrils.
Aβ(1-42) amyloid fibrils, sequence (P05067 672-713): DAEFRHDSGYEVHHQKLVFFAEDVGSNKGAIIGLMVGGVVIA
The test system of another data set is amyloid-β plaques. Put plainly: In vitro autoradiography on human AD brain sections. The class given is binding. The following applies: white matter. An outline of the steps: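 Cryo-cut 10 μm post-mortem AD cortical sections preincubated in 50 mM Tris (pH 7.4) at room temperature, then 30 min with 3 nM [3H]ligand in Tris buffer. Optical densities (digital light units/mm²) read in grey and white matter ROIs. Subcortical white matter signal taken as nonspecific binding. Signal-to-noise = (grey − white)/white.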

A short description of data set [3]: Brain time-activity curves in human PET. The class given is in vivo. The settings on record: after intravenous injection. A digest of the protocol: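 [11C]radioligand in sterile disodium phosphate-buffered saline (pH 7.4), filtered, given as an IV bolus to control subjects and mild–moderate AD patients. Dose for the AZD2995 radioligand was 410 ± 18 MBq (620 ± 486 GBq/μmol). List-mode PET ran 93 min (38 frames), with PSF-modelled iterative reconstruction. Brain radioactivity was expressed as percent injected activity over time.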

In the next data set the target is amyloid-β (Homo sapiens, UniProt P05067). Put plainly: Human PET, DVR by reference Logan with cerebellum as reference. The data set is classed as in vivo. The following applies: for DVR (mean ± SD), anterior cingulate cortex / DVR (mean ± SD), grey matter / DVR (mean ± SD), hippocampus / DVR (mean ± SD), lateral temporal cortex / DVR (mean ± SD), parietal cortex / DVR (mean ± SD), posterior cingulate cortex / DVR (mean ± SD), prefrontal cortex / DVR (mean ± SD), white matter: refLogan. A digest of the protocol: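 IV bolus [11C]radioligands in controls and AD patients; ROIs manually drawn on 1.5-T T1 MRI, cortical ROIs restricted to segmented grey matter. Reference Logan used cerebellar cortex (white matter and vermis excluded) as reference. Six linear-phase frames: 13–45 min for AZD2995, 30–60 min for AZD2184. DVR = target/cerebellum V T. Groups compared by Mann–Whitney U (p < 0.05) and pooled-SD effect size.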
amyloid-β, sequence (P05067 672-711 limits assumed): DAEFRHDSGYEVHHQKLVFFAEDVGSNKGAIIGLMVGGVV

The subject of data set [4] is amyloid-β plaques and neurofibrillary tangles. The settings on record: AD patients; cited from earlier work.
[5] abbreviates: read-out: IC50, inhibition of [3H]PIB binding.
Where [6] appears, read: AD patients vs control subjects, DVR.

synthetic Aβ(1-40) amyloid fibrils, sequence (P05067 672-711): as the sequence (P05067 672-711 limits assumed) above

On to `CNc1ccc(-c2nc3ccc(O)cc3s2)cn1` [AZD2184], for which the logD in data set [1] was 1.8.

Regarding `CNc1ccc(-c2nc3ccc(O)cc3o2)cn1` [AZD2995], the entries for the “pIC50, inhibition of [3H]PIB binding” value (in data set [2]; on Aβ(1-42) amyloid fibrils) were 6.77 ± 0.02 and 6.69 ± 0.05, respectively. Further, the IC50 in data set [2] (setting [5]) was 170 nM; on Aβ(1-42) amyloid fibrils (setting [5]), 204 nM. For the same compound, in data set [1], the logD is recorded as 1.3.

Regarding `[3H]C([3H])([3H])Nc1ccc(-c2nc3ccc(O)cc3s2)cc1` [[^3H]PIB], the “nonspecific binding and background, rank order” value in the data set on amyloid-β plaques is reported as “highest”.

In the case of `[11CH3]Nc1ccc(-c2nc3ccc(O)cc3s2)cn1` [[^11C]AZD2184], the “time to peak of total radioactivity in brain” value in data set [3] is on record as “at the same time”. The “radioactivity in the brain at peak” value in data set [3] (% of injected radioactivity) is given as 3.0–3.5%. For the same compound, at amyloid-β (setting [6]), the “Effect size, anterior cingulate cortex” value is 8.52; the “Effect size, grey matter” value turned out to be 4.89; the “Effect size, hippocampus” value was 1.73; the “Effect size, lateral temporal cortex” value came out at 5.00. For the same compound, at amyloid-β (setting [6]), the “Effect size, parietal cortex” value stood at 5.26; the “Effect size, posterior cingulate cortex” value came out at 6.34; the “Effect size, prefrontal cortex” value was 5.82; the “Effect size, white matter” value is on record as 2.67. Further, on amyloid-β (AD patients), the “DVR (mean ± SD), anterior cingulate cortex” value is 1.97 ± 0.15; the “DVR (mean ± SD), grey matter” value stood at 1.72 ± 0.17; the “DVR (mean ± SD), hippocampus” value turned out to be 1.11 ± 0.10; the “DVR (mean ± SD), lateral temporal cortex” value was 1.94 ± 0.22. Further, at amyloid-β (AD patients), the “DVR (mean ± SD), parietal cortex” value was 2.07 ± 0.25; the “DVR (mean ± SD), posterior cingulate cortex” value was determined as 2.10 ± 0.18; the “DVR (mean ± SD), prefrontal cortex” value is listed as 2.13 ± 0.23; the “DVR (mean ± SD), white matter” value was found to be 1.25 ± 0.05. In addition, on amyloid-β (control subjects), the “DVR (mean ± SD), anterior cingulate cortex” value is on record as 0.92 ± 0.02; the “DVR (mean ± SD), grey matter” value is 1.05 ± 0.05; the “DVR (mean ± SD), hippocampus” value is 0.95 ± 0.08; the “DVR (mean ± SD), lateral temporal cortex” value came out at 1.03 ± 0.05. Moreover, at amyloid-β (control subjects), the “DVR (mean ± SD), parietal cortex” value amounted to 1.04 ± 0.04; the “DVR (mean ± SD), posterior cingulate cortex” value came to 1.17 ± 0.02; the “DVR (mean ± SD), prefrontal cortex” value is recorded as 1.04 ± 0.04; the “DVR (mean ± SD), white matter” value is given as 1.08 ± 0.13.

Take `CC(=C(C#N)C#N)c1ccc2cc(N(C)CC[18F])ccc2c1` [[^18F]FDDNP]: the “specific binding signal compared to other amyloid radioligands” value in data set [4] is reported as “ninefold lower”.
